Data taken from ChEMBL document CHEMBL3352366, “Synthesis and biological evaluation of 2,3-dihydroimidazo[1,2-a]benzimidazole derivatives against Leishmania donovani and Trypanosoma cruzi” (Eur J Med Chem, 2014).
pEC50: −log10 of the molar value. Calls of active or inactive are those of the source. No cut-off for these calls is given here.

Assays:
[1] = Cytotoxicity against human THP1 cells infected with intracellular amastigote stage of Leishmania donovani MHOM/ET/67/HU3; format: cell-based, THP-1
How it was run: (§1)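 Host THP-1 cytotoxicity was taken from the same intracellular amastigote images (PMA-differentiated, infected, 3-day compound exposure) by counting cell numbers normalized to 1 % DMSO. CC₅₀ is the average of duplicates; SI was calculated from EC₅₀ and CC₅₀.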

[2] = system: Trypanosoma cruzi; assay: Antitrypanosomal activity against intracellular Trypanosoma cruzi infected in human U2OS cells after 48 hrs by confocal microscopy; format: functional, organism-based
How it was run: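 T. cruzi tissue-culture trypomastigotes were raised in LLC-MK2 cells. U2OS cells and parasites were mixed, dispensed onto compound plates and incubated 48 h at 37 °C, 5 % CO₂. Cells were fixed with 4 % paraformaldehyde, DRAQ5-stained and imaged by confocal microscopy to count parasites and infection ratio. Controls: benznidazole 400 µM and 1 % DMSO. EC₅₀ derived from infection ratio normalized to the controls.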

[3] = Cytotoxicity against human U2OS cells infected with intracellular Trypanosoma cruzi; format: cell-based
How it was run: (§2)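 U2OS cytotoxicity was measured in the same 48 h T. cruzi infection assay by counting host cell numbers in the DRAQ5-stained confocal images to give CC₅₀. SI was calculated from EC₅₀ and CC₅₀.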

[4] = system: Leishmania donovani; assay: Antileishmanial activity against intracellular amastigote stage of Leishmania donovani MHOM/ET/67/HU3 infected in human THP1 cells after 3 days by confocal microscopy; format: functional, organism-based; conditions: MHOM/ET/67/HU3, THP-1, 72 h
[5] = Selectivity index, ratio of IC50 for human U2OS cells to IC50 for intracellular Trypanosoma cruzi; format: toxicity, cell-based; conditions: U2OS cells versus intracellular Trypanosoma cruzi, read-out: Selectivity Index; how it was run: as §2
[6] = Selectivity index, ratio of IC50 for human THP1 cells to IC50 for intracellular amastigote stage of Leishmania donovani MHOM/ET/67/HU3; format: toxicity, cell-based, THP-1; conditions: read-out: Selectivity Index; how it was run: as §1
[7] = system: Leishmania donovani; assay: Antileishmanial activity against extracellular promastigote stage of Leishmania donovani MHOM/ET/67/HU3 incubated for 28 hrs followed by additional 20 hrs incubation
[8] = system: Leishmania donovani; assay: Antileishmanial activity against intracellular amastigote stage of Leishmania donovani MHOM/ET/67/HU3 infected in human THP1 cells assessed as reduction in parasite count at 12.5 uM after 3 days by confocal microscopy; format: functional, organism-based; conditions: THP-1
[9] = system: Trypanosoma cruzi; assay: Antitrypanosomal activity against intracellular Trypanosoma cruzi infected in human U2OS cells assessed as reduction in parasite count at 400 uM after 48 hrs by confocal microscopy; format: functional, organism-based
[10] = system: Trypanosoma cruzi; assay: Antitrypanosomal activity against intracellular Trypanosoma cruzi infected in human U2OS cells assessed as reduction in parasite count at 12.5 uM after 48 hrs by confocal microscopy; format: functional, organism-based
[11] = system: Trypanosoma cruzi; assay: Antitrypanosomal activity against intracellular Trypanosoma cruzi infected in human U2OS cells assessed as reduction in parasite count at 6.25 uM after 48 hrs by confocal microscopy; format: functional, organism-based

CC(C)(C)c1ccc(OCCN2C3=NCCN3c3ccccc32)cc1
CC50 [1]: 33.1 µM | pEC50 [2]: 5.06 | CC50 [3]: 37.9 µM | pEC50 [4]: 4.56 | selectivity ratio [5]: 4.36 | selectivity ratio [6]: 1.21

Cc1ccc(-c2ccc(CN3C4=NCCN4c4ccccc43)cc2)cc1
CC50 [1]: 27.1 µM | pEC50 [2]: 5.13 | CC50 [3]: 10.3 µM | pEC50 [4]: 4.75 | selectivity ratio [5]: 1.38 | pEC50 [7]: 5.76 | selectivity ratio [6]: 1.52

CC(C)(C)c1ccc(CN2C3=NCCCN3c3ccccc32)cc1
CC50 [1]: > 50 µM | pEC50 [2]: 5.51 | CC50 [3]: > 50 µM | pEC50 [4]: 4.90 | selectivity ratio [5]: > 16.2 | pEC50 [7]: 5.56 | selectivity ratio [6]: > 3.98

FC(F)(F)Oc1ccc(CN2C3=NCCN3c3ccccc32)cc1
CC50 [1]: > 50 µM | pEC50 [4]: < 4.30

CC(C)c1ccc(CN2C3=NCCN3c3ccccc32)cc1
CC50 [1]: > 50 µM | pEC50 [2]: < 4.30 | CC50 [3]: > 50 µM | growth inhibition (GI) [8]: inactive | pEC50 [4]: < 4.30

Cc1cc2c(cc1C)N(Cc1ccc(C(C)(C)C)cc1)C1=NCCN12
CC50 [1]: > 50 µM | pEC50 [2]: < 4.30 | CC50 [3]: > 50 µM | pEC50 [4]: < 4.30

CCCCCCCCCCCCCCCCOP(=O)([O-])OCC[N+](C)(C)C [MILTEFOSINE]
CC50 [1]: 18.9 µM | growth inhibition (GI) [8]: Active | pEC50 [4]: 5.32 | pEC50 [7]: 4.95 | selectivity ratio [6]: 3.91

FC(F)(F)Oc1ccc(-c2ccc(CN3C4=NCCN4c4ccccc43)cc2)cc1
CC50 [1]: 11 µM | pEC50 [2]: < 4.30 | CC50 [3]: > 50 µM | pEC50 [4]: 5.28 | pEC50 [7]: 5.82 | selectivity ratio [6]: 2.11

FC(F)(F)c1ccc(CN2C3=NCCN3c3ccccc32)cc1
CC50 [1]: > 50 µM | pEC50 [2]: 4.87 | CC50 [3]: > 50 µM | pEC50 [4]: < 4.30 | selectivity ratio [5]: > 3.75

N#Cc1ccc(CN2C3=NCCN3c3ccccc32)cc1
CC50 [1]: > 50 µM | pEC50 [4]: < 4.30

Cc1cc(C)cc(CN2C3=NCCN3c3ccccc32)c1
CC50 [1]: > 50 µM | pEC50 [2]: < 4.30 | CC50 [3]: > 50 µM | pEC50 [4]: < 4.30

FC(F)(F)c1ccc(-c2ccc(CN3C4=NCCN4c4ccccc43)cc2)cc1
CC50 [1]: 30 µM | pEC50 [2]: < 4.30 | CC50 [3]: > 50 µM | pEC50 [4]: 4.99 | pEC50 [7]: 5.51 | selectivity ratio [6]: 2.91

Fc1ccc(F)c(-c2ccc(CN3C4=NCCN4c4ccccc43)cc2)c1
CC50 [1]: > 50 µM | pEC50 [2]: 5.35 | CC50 [3]: 9.61 µM | pEC50 [4]: 4.49 | selectivity ratio [5]: 2.14 | pEC50 [7]: 5.04 | selectivity ratio [6]: > 1.54

Cc1ccc2c(c1)N1CCN=C1N2Cc1ccc(C(C)(C)C)cc1
CC50 [1]: 28.1 µM | pEC50 [2]: 4.71 | CC50 [3]: > 50 µM | pEC50 [4]: 4.96 | selectivity ratio [5]: > 2.28 | pEC50 [7]: 5.74 | selectivity ratio [6]: 2.55

c1ccc(CN2C3=NCCN3c3ccccc32)cc1
CC50 [1]: > 50 µM | pEC50 [4]: < 4.30

CC(C)(C)c1ccc(CN2C3=NC(=O)CN3c3ccccc32)cc1
CC50 [1]: > 50 µM | pEC50 [2]: < 4.30 | CC50 [3]: > 50 µM | pEC50 [4]: < 4.30

c1ccc2c(c1)N1CCN=C1N2Cc1ccc(C2CCCCC2)cc1
CC50 [1]: 22.8 µM | pEC50 [2]: 5.80 | CC50 [3]: 6.1 µM | pEC50 [4]: 5.27 | selectivity ratio [5]: 3.81 | pEC50 [7]: 5.77 | selectivity ratio [6]: 4.19

CC(C)(C)c1ccc(C(=O)CN2C3=NCCN3c3ccccc32)cc1
CC50 [1]: > 50 µM | pEC50 [2]: 4.44 | CC50 [3]: > 50 µM | pEC50 [4]: 4.40 | selectivity ratio [5]: > 1.39 | selectivity ratio [6]: > 1.27

c1ccc(-c2ccc(CN3C4=NCCN4c4ccccc43)cc2)cc1
CC50 [1]: 39.7 µM | pEC50 [2]: 5.68 | CC50 [3]: 18.8 µM | pEC50 [4]: 5.28 | selectivity ratio [5]: 8.95 | pEC50 [7]: 5.83 | selectivity ratio [6]: 7.5

COc1ccc(-c2ccc(CN3C4=NCCN4c4ccccc43)cc2)cc1
CC50 [1]: 23 µM | pEC50 [2]: < 4.30 | CC50 [3]: > 50 µM | pEC50 [4]: 4.99 | pEC50 [7]: 5.63 | selectivity ratio [6]: 2.25

C[C@@H]1[C@H](O)[C@@H](C)/C=C/C=C/C=C/C=C/C=C/C=C/C=C/[C@H](O[C@@H]2O[C@H](C)[C@@H](O)[C@H](N)[C@@H]2O)C[C@@H]2O[C@](O)(C[C@@H](O)C[C@@H](O)[C@H](O)CC[C@@H](O)C[C@@H](O)CC(=O)O[C@H]1C)C[C@H](O)[C@H]2C(=O)O [AMPHOTERICIN B]
growth inhibition (GI) [8]: Active | pEC50 [7]: 6.66 | selectivity ratio [6]: 30.2

CC(C)(C)c1ccc(CN2C3=NCCN3c3cc(Cl)ccc32)cc1
CC50 [1]: 12.5 µM | pEC50 [2]: 5.21 | CC50 [3]: 44.6 µM | pEC50 [4]: 5.13 | pEC50 [7]: 5.65 | selectivity ratio [6]: 1.71

CC(C)(C)c1ccc(CN2C3=NCCN3c3cc(F)ccc32)cc1
CC50 [1]: > 50 µM | pEC50 [2]: 5.08 | CC50 [3]: 50 µM | pEC50 [4]: 4.85 | selectivity ratio [5]: 6.07 | pEC50 [7]: 5.90 | selectivity ratio [6]: > 3.57

O=C(Cn1ccnc1[N+](=O)[O-])NCc1ccccc1 [BENZNIDAZOLE]
growth inhibition (GI) [9]: Active | pEC50 [2]: 4.68 | growth inhibition (GI) [10]: inactive | CC50 [3]: > 50 µM | selectivity ratio [5]: > 2.42

Fc1ccc(CN2C3=NCCN3c3ccccc32)cc1
CC50 [1]: > 50 µM | pEC50 [2]: < 4.30 | CC50 [3]: > 50 µM | pEC50 [4]: < 4.30

CCc1ccc(CN2C3=NCCN3c3ccccc32)cc1
CC50 [1]: > 50 µM | pEC50 [2]: 4.47 | CC50 [3]: > 50 µM | pEC50 [4]: 4.38 | selectivity ratio [5]: > 1.48 | selectivity ratio [6]: > 1.19

CS(=O)(=O)c1ccc(CN2C3=NCCN3c3ccccc32)cc1
CC50 [1]: > 50 µM | pEC50 [4]: < 4.30

c1ccc(CN2C3=NCCN3c3ccccc32)nc1
CC50 [1]: > 50 µM | pEC50 [2]: < 4.30 | CC50 [3]: > 50 µM | pEC50 [4]: < 4.30

Clc1ccc(-c2ccc(CN3C4=NCCN4c4ccccc43)cc2)cc1
CC50 [1]: 20 µM | pEC50 [2]: 5.25 | CC50 [3]: 9.36 µM | pEC50 [4]: 4.86 | selectivity ratio [5]: 1.7 | selectivity ratio [6]: 1.46

CC(C)(C)c1ccc(CN2C3=NCCN3c3ccccc32)cc1
CC50 [1]: > 50 µM | pEC50 [2]: 5.96 | inhibition [2]: Dose-dependent effect | CC50 [3]: 36.5 µM | growth inhibition (GI) [11]: Active | growth inhibition (GI) [8]: Active | pEC50 [4]: 5.52 | selectivity ratio [5]: 33.2 | pEC50 [7]: 5.90 | selectivity ratio [6]: > 16.4

CC(C)(C)c1ccc(CCN2C3=NCCN3c3ccccc32)cc1
CC50 [1]: > 50 µM | pEC50 [2]: 4.90 | CC50 [3]: 21 µM | pEC50 [4]: 4.60 | selectivity ratio [5]: 1.65 | pEC50 [7]: 4.68 | selectivity ratio [6]: > 1.98

CC(C)(C)c1cccc(CN2C3=NCCN3c3ccccc32)c1
CC50 [1]: > 50 µM | pEC50 [2]: 4.90 | CC50 [3]: 34.6 µM | pEC50 [4]: 4.65 | selectivity ratio [5]: 2.77 | pEC50 [7]: 5.30 | selectivity ratio [6]: > 2.21

c1ccc(Oc2ccc(CN3C4=NCCN4c4ccccc43)cc2)cc1
CC50 [1]: 48 µM | pEC50 [2]: 4.41 | CC50 [3]: 20 µM | pEC50 [4]: 4.90 | selectivity ratio [5]: 0.52 | pEC50 [7]: 5.70 | selectivity ratio [6]: 3.82

Fc1ccc(-c2ccc(CN3C4=NCCN4c4ccccc43)cc2)cc1
CC50 [1]: 35 µM | pEC50 [2]: 5.05 | CC50 [3]: > 50 µM | pEC50 [4]: 5.05 | selectivity ratio [5]: > 5.62 | pEC50 [7]: 5.83 | selectivity ratio [6]: 3.94
